Measurements of several laboratories.
Protocols differ between the studies behind these lines.
GRM7: Metabotropic glutamate receptor 7 (GRM7, Homo sapiens, UniProt Q14831)
HDAC6: Protein deacetylase HDAC6 (HDAC6, Homo sapiens, UniProt Q9UBN7)
CAPN1: Calpain-1 catalytic subunit (CAPN1, Homo sapiens, UniProt P07384)
PDE4D: 3',5'-cyclic-AMP phosphodiesterase 4D (PDE4D, Homo sapiens, UniProt Q08499)
Dihydroorotate dehydrogenase, mitochondrial, putative: Dihydroorotate dehydrogenase, mitochondrial, putative (Plasmodium vivax, UniProt A5K1N1)
F2: Prothrombin (F2, Homo sapiens, UniProt P00734)
KCNK9: Potassium channel subfamily K member 9 (KCNK9, Homo sapiens, UniProt Q9NPC2)
MEP1B: Meprin A subunit beta (MEP1B, Homo sapiens, UniProt Q16820)
CDK7 with cyclin H: Cyclin-dependent kinase 7, with cyclin H (CDK7, Homo sapiens, UniProt P50613)

SMILES | target | observed | action | method | notes | IC50 [µM]
COc1ccc(-c2coc(-c3cc(OC(F)(F)F)ccc3-n3cncn3)n2)cc1OC | GRM7 | calcium signal | antagonist |  |  | > 10
Cc1nc2ccccc2n1Cc1nc(C(=O)NO)co1 | HDAC6 | enzyme activity | inhibitor |  |  | 3.71
CC(C)Cc1ncc(Cc2ccc(O)cc2)[nH]c1=O | CAPN1 | enzyme activity | inhibitor |  |  | 3.9
COc1ccc([C@@H]2CN(C(=O)[C@@H](O)CO)C[C@@]2(C)[C@@H](C)O)cc1OC1CN(c2ccc(C)cn2)C1 | PDE4D | enzyme activity | inhibitor |  |  | 0.00014
CC(C)n1c(/C=C/C(O)CC(O)CC(=O)O)c(-c2ccc(F)cc2)c2ccccc21 (stereo not drawn) | 3-hydroxy-3-methylglutaryl-coenzyme A reductase (HMGCR, Homo sapiens, UniProt P04035) | enzyme activity | inhibitor | absorbance |  | 0.173
COc1ccc2c(Oc3ccc4c(C(=O)Nc5ccccc5N)cccc4c3)ccnc2c1 | Tyrosine-protein kinase SYK (SYK, Homo sapiens, UniProt P43405) | enzyme activity | inhibitor |  |  | > 0.5
Cc1nc(NC2CCc3cc(Cl)ccc3C2)c2c(C)noc2n1 (stereo not drawn) | Dihydroorotate dehydrogenase, mitochondrial, putative | enzyme activity | inhibitor | absorbance |  | 0.058
Cc1nc2ccccc2c(=O)n1NC(=O)CSc1nc2ccccc2c(=O)n1-c1ccccc1 | F2 | enzyme activity | inhibitor |  |  | 5.01
CCOCc1nc(O)c(-c2nnc(Cc3ccc(Cl)cn3)o2)c(O)c1-c1c(OC)cccc1OC | 5-hydroxytryptamine receptor 1B (HTR1B, Homo sapiens, UniProt P28222) | ligand displacement |  | radioligand |  | > 30
COC(=O)C1=C(C)NC(C)=C(C(=O)OCCN(C)Cc2ccccc2)C1c1cccc([N+](=O)[O-])c1 (stereo not drawn) | KCNK9 | ion flux | inhibitor |  |  | > 30
O=C(Nc1cccnc1)N1CCC(Cc2cccc(Oc3ccc(C(F)(F)F)cn3)c2)CC1 | Liver carboxylesterase 1 (CES1, Homo sapiens, UniProt P23141) | enzyme activity | inhibitor |  |  | > 10
O=C(CCN(Cc1cccnc1)Cc1ccc2c(c1)OCO2)NO | MEP1B | enzyme activity | inhibitor |  |  | 9.65
CN(C)CC#Cc1ccc2[nH]c3c(c2c1)-c1nc(N)ncc1CCC3 | Cyclin-dependent kinase 7 (CDK7, Homo sapiens, UniProt P50613) | enzyme activity | inhibitor | radiometric |  | > 10
COc1ccc(C2=NN(C3CCCCCC3)C(=O)[C@@H]3CC=CC[C@H]23)cc1-c1ccc(C(=O)NCC(N)=O)cc1 (relative stereo) | PDE4D | enzyme activity | inhibitor |  |  | 0.251
Cc1nc2ccccc2n1Cc1c(F)c(F)c(C(=O)NO)c(F)c1F | HDAC6 | enzyme activity | inhibitor |  |  | 3.5
O=C1NC(=O)/C(=C/c2ccc(OCCNc3nc4c(cnn4C4CCCC4)c(=O)[nH]3)c(F)c2)S1 | PDE4D | enzyme activity | inhibitor |  |  | 0.495
O=c1cc(-c2ccccc2)oc2ccc3ccccc3c12 | CDK7 with cyclin H | enzyme activity | inhibitor | ADP detection |  | 2.97
C=CC(=O)Nc1ccc(N2CCC[C@@H](Nc3ncc(Cl)c(-c4c[nH]c5ccccc45)n3)C2)cc1C | CDK7 with cyclin H | enzyme activity | inhibitor | FRET |  | 0.197
COc1ccc(-c2noc(-c3cc(Cl)ccc3-n3cncn3)n2)c(F)c1OC | GRM7 | calcium signal | antagonist |  |  | > 30
C[C@@H]1O[C@H](OP(=O)(O)OP(=O)(O)OC[C@H]2O[C@@H](n3cnc4c(=O)[nH]c(N)nc43)[C@H](O)[C@@H]2O)[C@@H](F)[C@H](O)[C@@H]1O | Alpha-(1,3)-fucosyltransferase 7 (FUT7, Homo sapiens, UniProt Q11130) | cell-free assay |  |  |  | ~2.5
COc1ccc2cc(/C=N/n3c(C)nc4ccc(Br)cc4c3=O)ccc2c1 | F2 | enzyme activity | inhibitor |  |  | 51.9

SMILES | target | observed | action | method | notes | IC50 [µM]
O=c1cc(-c2ccc3c(c2)OCO3)oc2c1ccc1occc12 | CDK7 with cyclin H | enzyme activity | inhibitor | ADP detection |  | > 100
CC(C)C[C@H](NC(=O)[C@H]1O[C@@H]1C(=O)O)C(=O)NCCCCN=C(N)N | CAPN1 | enzyme activity | inhibitor |  |  | 0.0309
O=C(CCN(Cc1ccc2c(c1)OCO2)Cc1ccc(Cl)cc1F)NO | MEP1B | enzyme activity | inhibitor |  |  | 0.96
N#Cc1nc(NCc2cccc(-c3cc4ccccc4n3S(=O)(=O)c3ccccc3)c2)c2ncn(CCCO)c2n1 | Cathepsin B-like cysteine protease (Trypanosoma brucei, UniProt Q6R7Z5) | enzyme activity | inhibitor |  |  | > 15
COc1cc2c(NC3CCN(C)CC3)nc(N3CCCN(C)CC3)nc2cc1OCCCCCCN(C)C | Histone-lysine N-methyltransferase EHMT2 (EHMT2, Homo sapiens, UniProt Q96KQ7) | enzyme activity | inhibitor |  |  | 1.5
C=CC(=O)Nc1ccc(N2CCC[C@@H](Nc3ncc(Cl)c(-c4c[nH]c5ccccc45)n3)C2)c(F)c1 | CDK7 with cyclin H | enzyme activity | inhibitor | FRET |  | 0.318
OCc1ccc2c(c1C#Cc1ccc(O)cc1)C(c1ccc(O)cc1)(c1ccc(O)cc1)c1cc(O)ccc1-2 | PDE4D | enzyme activity | inhibitor |  |  | 0.267
COc1cc(N2CCN(C)CC2)ccc1Nc1ncc2c(n1)N(C)c1ccccc1C(=O)N2 | Mitogen-activated protein kinase 7 (MAPK7, Homo sapiens, UniProt Q13164) | enzyme activity | inhibitor | radiometric |  | 1.2
Cc1nc2ccc(Cl)cc2c(=O)n1NC(=O)CCl | F2 | enzyme activity | inhibitor |  |  | 83.9
COCCOC(=O)C1=C(C)NC(C)=C(C(=O)OC(C)C)C1c1cccc([N+](=O)[O-])c1 (stereo not drawn) | Potassium channel subfamily K member 18 (KCNK18, Homo sapiens, UniProt Q7Z418) | ion flux | inhibitor |  |  | 17.5
Cc1cn([C@H]2C[C@H](N=[N+]=[N-])[C@@H](CO)O2)c(=O)[nH]c1=O | Gag-Pol polyprotein, reverse transcriptase (gag-pol, Human immunodeficiency virus type 1 group M subtype B, UniProt P04585) | enzyme activity | inhibitor | ELISA |  | 12.2
O=C(N[C@@H](Cc1c[nH]c2ccccc12)C(=O)O)c1ccc(Cl)cc1 | Free fatty acid receptor 3 (FFAR3, Homo sapiens, UniProt O14843) | GTPγS binding | antagonist |  | cell membranes | > 31.6
Cc1nc2ccc(Br)cc2c(=O)n1/N=C/c1ccc(C(=O)O)cc1 | F2 | enzyme activity | inhibitor |  |  | 48.6
CCCON(Cc1ccc(C(=O)NO)cc1)C(=O)Nc1ccc(N(C)C)cc1 | HDAC6 | enzyme activity | inhibitor | fluorescence |  | 0.022
COc1cc(/C=N/n2c(C)nc3ccc(C)cc3c2=O)cc([N+](=O)[O-])c1O | F2 | enzyme activity | inhibitor |  |  | 210
CC(C)(C)n1nc(-c2cnc3cc(OC4CC4)ccc3c2)c(C(N)=O)c1N | Mitogen-activated protein kinase 1 (MAPK1, Homo sapiens, UniProt P28482) | cell-free assay |  |  |  | > 10
O=C(CCN(Cc1ccncc1)Cc1ccc2c(c1)OCO2)NO | MEP1B | enzyme activity | inhibitor |  |  | 8.18
Cc1nc(NC2CCc3cc(Br)ccc3C2)c2c(C)noc2n1 (stereo not drawn) | Dihydroorotate dehydrogenase, mitochondrial, putative | enzyme activity | inhibitor | absorbance |  | 0.15
COc1ccc(-c2nsc(NC(=O)[C@@H]3C[C@H]3C)c2C)cc1 | GRM7 | calcium signal | antagonist |  |  | > 12.5
CCOC(=O)C1=C(C)NC(C)=C(C(=O)OC)C1c1cccc([N+](=O)[O-])c1 (stereo not drawn) | KCNK9 | ion flux | inhibitor |  |  | > 30
CCCC[C@H](NC(=O)[C@H](C)c1c(C)[nH]c2ccc(O)cc12)c1ncc(-c2cc3ccccc3nc2OC)[nH]1 | HDAC6 | enzyme activity | inhibitor |  |  | > 45
